In data set [1] the target is T1, Endothelin receptor type B (Homo sapiens, UniProt P24530).
T1 sequence (P24530 whole entry): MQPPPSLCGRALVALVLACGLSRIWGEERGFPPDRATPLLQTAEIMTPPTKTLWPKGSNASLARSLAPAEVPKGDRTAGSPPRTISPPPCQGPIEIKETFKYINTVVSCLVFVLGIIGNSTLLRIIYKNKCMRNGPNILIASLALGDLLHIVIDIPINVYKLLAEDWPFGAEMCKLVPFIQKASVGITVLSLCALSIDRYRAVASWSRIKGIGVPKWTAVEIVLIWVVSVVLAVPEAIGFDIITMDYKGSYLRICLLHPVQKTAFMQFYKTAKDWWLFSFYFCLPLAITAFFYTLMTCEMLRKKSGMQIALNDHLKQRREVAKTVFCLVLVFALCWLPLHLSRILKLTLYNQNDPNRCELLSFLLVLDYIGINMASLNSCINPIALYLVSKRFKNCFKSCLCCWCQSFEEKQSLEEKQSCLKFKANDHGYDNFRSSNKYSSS
The experiment in a line: Binding affinity against human endothelin B receptor in CHO cells. Type of data set: cell-based. Summed up: (§1)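 Human ET-A and ET-B receptors expressed in CHO cells, run as a second binding assay alongside the rat/porcine screen. IC50 was derived from radioligand displacement: [125I]ET-1 for ET-A and [125I]ET-3 for ET-B.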

Data set [2] addresses T2, Endothelin-1 receptor (Rattus norvegicus, UniProt P26684).
T2 sequence (P26684 whole entry): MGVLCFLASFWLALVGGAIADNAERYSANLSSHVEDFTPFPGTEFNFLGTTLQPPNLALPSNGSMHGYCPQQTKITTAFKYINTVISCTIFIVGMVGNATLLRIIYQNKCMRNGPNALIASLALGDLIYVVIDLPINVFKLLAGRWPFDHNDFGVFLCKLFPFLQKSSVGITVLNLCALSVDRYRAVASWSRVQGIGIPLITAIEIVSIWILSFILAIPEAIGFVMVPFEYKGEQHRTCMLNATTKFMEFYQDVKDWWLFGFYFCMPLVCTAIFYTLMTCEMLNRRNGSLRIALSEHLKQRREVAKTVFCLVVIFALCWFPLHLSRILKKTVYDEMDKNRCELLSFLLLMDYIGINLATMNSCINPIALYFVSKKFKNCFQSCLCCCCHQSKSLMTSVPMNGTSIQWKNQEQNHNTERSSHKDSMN
The experiment in a line: Binding affinity against endothelin A receptor in MMQ cells in rat. Type of data set: cell-based.

The nature of data set [3]: Compound was evaluated for half life period when administered intravenously. It counts as ADME, organism-based. The settings on record: in vivo, iv. The gist of the method: (§2)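 Rats were dosed by intravenous injection at 5 mg/kg. Plasma drug levels were followed over time, and half-life was derived from the iv time course.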
Data set [4] in a line: (§3) Compound was evaluated for bioavailability. Type of data set: ADME, organism-based. The settings on record: eutheria, in vivo. The gist of the method:
(§4)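 Rats (n = 3) were given 10 mg/kg by oral gavage. Plasma drug concentration was followed over time and compared with the intravenous time course. Oral half-life, Cmax, AUC and oral bioavailability were derived from these profiles.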

Data set [5] can be described thus: Compound was evaluated for pharmacokinetic data, area under curve (AUC). Type of data set: ADME. The gist of the method:
as §4

Data set [6] is described as follows: Compound was evaluated for pharmacokinetic data, Cmax. It counts as ADME, organism-based. Conditions: in vivo. The gist of the method:
as §4

The nature of data set [7]: Compound was evaluated for half life period when administered orally. Conditions: in vivo, po. Type of data set: ADME, organism-based. Summed up: as §4
Data set [8] in a line: as §3. It counts as ADME, organism-based. The settings on record: eutheria, in vivo. Summed up:
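Rats received the drug by intravenous injection (5 mg/kg) and by oral gavage (10 mg/kg), three rats per route. Plasma drug levels were followed over time. Oral bioavailability (F) was derived by comparing plasma exposure after oral dosing with that after iv dosing.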
This is another data set of the same source.

The target in data set [9] is T3, Endothelin-1 receptor (Homo sapiens, UniProt P25101).
T3 sequence (P25101 whole entry): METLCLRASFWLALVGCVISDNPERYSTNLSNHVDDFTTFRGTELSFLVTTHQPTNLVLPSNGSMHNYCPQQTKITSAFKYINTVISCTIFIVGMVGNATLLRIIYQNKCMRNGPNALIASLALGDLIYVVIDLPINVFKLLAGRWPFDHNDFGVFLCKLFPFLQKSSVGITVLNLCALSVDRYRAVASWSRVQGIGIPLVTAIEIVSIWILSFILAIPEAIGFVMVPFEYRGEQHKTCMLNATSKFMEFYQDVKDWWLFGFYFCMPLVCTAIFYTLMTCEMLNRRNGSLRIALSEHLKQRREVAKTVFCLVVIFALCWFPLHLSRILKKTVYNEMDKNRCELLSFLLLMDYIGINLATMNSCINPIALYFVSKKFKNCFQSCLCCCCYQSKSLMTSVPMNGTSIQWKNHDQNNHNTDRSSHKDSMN
The experiment in a line: Binding affinity against human Endothelin A receptor. The gist of the method: as §1

Data set [10] is described as follows: Compound was evaluated for half-life period when administered intravenously. Type of data set: ADME, organism-based. The settings on record: in vivo, iv. Summed up:
as §2

SMILES strings stand for the structures.

What is called IC50 is the concentration that inhibits the measured activity by half. Lower therefore signals higher potency. In data set [1], `CCCCN(CCCC)C(=O)CN1C[C@H](c2ccc3c(c2)OCCO3)[C@@H](C(=O)O)[C@@H]1c1ccc(CC)c(F)c1` yielded an IC50 of 950 nM.
The molecule `CCCCN(CCCC)C(=O)CN1C[C@H](c2ccc3c(c2)CCO3)[C@@H](C(=O)O)[C@@H]1c1ccc(C)cc1` showed an IC50 on Endothelin-1 receptor [2] of 0.78 nM. This counts as sub-nanomolar.
With `CCCCN(CCCC)C(=O)CN1C[C@H](c2ccc3c(c2)OCO3)[C@@H](C(=O)O)[C@@H]1c1ccc(CCC)cc1`, the IC50 on Endothelin-1 receptor [2] amounted to 1.06 nM.
The same measure, in the same setting: the same measure for `CCCCN(CCCC)C(=O)CN1C[C@H](c2ccc3c(c2)OCC3)[C@@H](C(=O)O)[C@@H]1c1ccc(OC)cc1`: 1.2 nM.
Same read-out and setting: the same measure for `CCCCN(CCCC)C(=O)CN1C[C@H](c2ccc3c(c2)OCO3)[C@@H](C(=O)O)[C@@H]1c1ccc(OC)c(F)c1`: 0.07 nM.
The half-life is the time in which the quantity being followed falls by half. Read a high half-life as slow loss. The bioavailability is the share of a dose that reaches the circulation, judged against a reference dose that is usually intravenous. In general, AUC refers to concentration integrated over time. As a reminder, the Cmax is the peak of the concentration-time curve. For the molecule `CCCCN(CCCC)C(=O)CN1C[C@H](c2ccc3c(c2)CCO3)[C@@H](C(=O)O)[C@@H]1c1ccc(C)c(F)c1` (stereo in doubt; 8), the half-life in data set [3] is 4.7 h; in data set [7], 5.8 h. The bioavailability in [4] (read-out: Bioavailability) is 65.6%. Further, the AUC in data set [5] was 9.4 µg·h/mL. Also, the IC50 in data set [1] came out at 4400 nM. In data set [6] (read-out: Cmax), the Cmax worked out at 0.93 µg/mL.
`CCCCN(CCCC)C(=O)CN1C[C@H](c2ccc3c(c2)OCO3)[C@@H](C(=O)O)[C@@H]1c1ccc(C)cc1` came in with an IC50 at Endothelin-1 receptor [2] of 0.12 nM.
For the molecule `CCCCN(CCCC)C(=O)CN1C[C@H](c2ccc3c(c2)OCO3)[C@@H](C(=O)O)[C@@H]1c1ccc(OC)cc1`, the bioavailability in [4] (read-out: Bioavailability) was determined as 60.2%. In addition, the AUC in [5] was found to be 7.36 µg·h/mL. The Cmax in [6] (read-out: Cmax) worked out at 3.44 µg/mL. For the same molecule, the half-life in data set [7] was 6.2 h.
`CCCCN(CCCC)C(=O)CN1C[C@H](c2ccc3c(c2)OCO3)[C@@H](C(=O)O)[C@@H]1c1ccc(OC)c(OC)c1` gave an IC50 at Endothelin-1 receptor [2] of 0.11 nM. In other words, the sub-nanomolar range.
In the case of `CCCCN(CCCC)C(=O)CN1C[C@H](c2cc(OC)c3c(c2)OCO3)[C@@H](C(=O)O)[C@@H]1CC(C)(C)CCC` [ABT-546], the exposure (AUC) in data set [5] amounted to 3.27 µg·h/mL. In addition, the bioavailability in data set [8] turned out to be 47.7%.
In turn, `CCCCN(CCCC)C(=O)CN1C[C@H](c2ccc3c(c2)OCO3)[C@@H](C(=O)O)[C@@H]1c1ccc(F)c(F)c1` returned an IC50 at Endothelin-1 receptor [2] of 1.38 nM.
On the same count and under the same terms, the value for `CCCCN(CCCC)C(=O)CN1C[C@H](c2ccc3c(c2)OCCO3)[C@@H](C(=O)O)[C@@H]1c1ccc(CC)cc1` was 5.2 nM; that for `CCCCN(CCCC)C(=O)CN1C[C@H](c2ccc3occc3c2)[C@@H](C(=O)O)[C@@H]1c1ccc(OC)cc1` was 0.48 nM.
The Ki is a dissociation constant, usually derived from enzyme kinetics or from competition with a known ligand. As for `CCCCN(CCCC)C(=O)CN1C[C@H](c2ccc3c(c2)CCO3)[C@@H](C(=O)O)[C@@H]1c1ccc(C)c(F)c1` (stereo in doubt; 8a), the bioavailability in data set [4] turned out to be 71.7%. Moreover, the AUC in data set [5] was 12.5 µg·h/mL. This molecule showed an IC50 in data set [1] of 6200 nM. For the same molecule, affinity at Endothelin-1 receptor [9] was put at a Ki of 0.039 nM. Moreover, in data set [6], the Cmax was 1.84 µg/mL. This molecule also showed a half-life in data set [10] of 2.1 h. In data set [7], the T1/2 stood at 4.7 h.
`CCCCN(CCCC)C(=O)CN1C[C@H](c2ccc3c(c2)CCO3)[C@@H](C(=O)O)[C@@H]1c1ccc(CC)cc1`: the IC50 at Endothelin-1 receptor [2] was 0.92 nM.
`CCCCN(CCCC)C(=O)CN1C[C@H](c2ccc3c(c2)CCO3)[C@@H](C(=O)O)[C@@H]1c1ccc(CC)c(F)c1` had an IC50 in [1] of 3050 nM.
With `CCCCN(CCCC)C(=O)CN1C[C@H](c2ccc3c(c2)OCO3)[C@@H](C(=O)O)[C@@H]1c1ccc(C(F)(F)F)cc1`, the IC50 on Endothelin-1 receptor [2] was 3.28 nM.
The same measure, in the same setting: the same measure for `CCCCN(CCCC)C(=O)CN1C[C@H](c2ccc3c(c2)OCO3)[C@@H](C(=O)O)[C@@H]1c1ccc(CC)cc1`: 0.17 nM.
On the same count and under the same terms, the same measure for `CCCCN(CCCC)C(=O)CN1C[C@H](c2ccc3c(c2)OCCO3)[C@@H](C(=O)O)[C@@H]1c1ccc(OC)cc1`: 0.85 nM.

Source of the values: ChEMBL document CHEMBL1134271 (J Med Chem, 2001).
